# Measured values: ChEMBL document CHEMBL1137007, “Synthesis of 4-substituted pyrido[2,3-d]pyrimidin-4(1H)-one as analgesic and anti-inflammatory agents” (Bioorg Med Chem Lett, 2009)
# Experiments:
# [1] = test system: Mus musculus; assay: Analgesic activity in Wister albino mice at 20 mg/kg, po after 2 hrs by tail-flick test
# [2] = test system: Rattus norvegicus; assay: Antiinflammatory activity in rat assessed as inhibition of carrageenan-induced paw oedema at 20 mg/kg, po after 30 mins; type: functional; set-up: scale not given: the % may be the effect or the level left
# In short: (§1)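 Rats, six per group, were dosed orally (10 or 20 mg/kg, suspension in 1% carboxymethyl cellulose) before carrageenan paw injection. Paw volume was read by mercury-displacement plethysmography just before and 30 min, 1, 2 and 3 h after carrageenan. %inhibition = 100[1 − (a − x)/(b − y)], with the test group's pre/post volumes set against the vehicle control group's. Reported as mean ± SEM (n = 6) with ANOVA.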
# [3] = test system: Rattus norvegicus; assay: Antiinflammatory activity in rat assessed as inhibition of carrageenan-induced paw oedema at 10 mg/kg, po after 2 hrs; type: functional; set-up: scale not given: the % may be the effect or the level left
# In short: as §1
# [4] = test system: Mus musculus; assay: Analgesic activity in Wister albino mice at 20 mg/kg, po after 3 hrs by tail-flick test
# [5] = test system: Rattus norvegicus; assay: Toxicity in Wistar albino rat assessed as ulcer index at 20 mg/kg, ip administered once daily for 3 days; type: organism-based; set-up: dose 20 mg/kg, route intraperitoneal; settings: in vivo, 72 h
# In short: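 Wistar albino rats of either sex (150–200 g), six per group, housed at 25 °C, 45–55% RH, 12-h light/dark cycle and acclimatized one week. Dosing was intraperitoneal as a suspension in 10% v/v Tween-80, with a vehicle-only control group. Animals were fasted 36 h, then pylorus-ligated (Shay method) on day 4 and sacrificed 4 h later for ulcer index. Values are mean ± SEM (n = 6), analysed by one-way ANOVA.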
# [6] = test system: Rattus norvegicus; assay: Antiinflammatory activity in rat assessed as inhibition of carrageenan-induced paw oedema at 10 mg/kg, po after 3 hrs; type: functional; set-up: scale not given: the % may be the effect or the level left
# In short: as §1
# [7] = test system: Rattus norvegicus; assay: Antiinflammatory activity in rat assessed as inhibition of carrageenan-induced paw oedema at 20 mg/kg, po after 2 hrs; type: functional; set-up: scale not given: the % may be the effect or the level left
# In short: as §1
# [8] = test system: Rattus norvegicus; assay: Antiinflammatory activity in rat assessed as inhibition of carrageenan-induced paw oedema at 10 mg/kg, po after 30 mins; type: functional; set-up: scale not given: the % may be the effect or the level left
# In short: as §1
# [9] = test system: Mus musculus; assay: Analgesic activity in Wister albino mice at 10 mg/kg, po after 1 hr by tail-flick test
# [10] = test system: Mus musculus; assay: Analgesic activity in Wister albino mice at 20 mg/kg, po after 1 hr by tail-flick test
# [11] = test system: Mus musculus; assay: Analgesic activity in Wister albino mice at 20 mg/kg, po after 30 mins by tail-flick test
# [12] = test system: Rattus norvegicus; assay: Antiinflammatory activity in rat assessed as inhibition of carrageenan-induced paw oedema at 20 mg/kg, po after 1 hr; type: functional; set-up: scale not given: the % may be the effect or the level left
# In short: as §1
# [13] = test system: Rattus norvegicus; assay: Antiinflammatory activity in rat assessed as inhibition of carrageenan-induced paw oedema at 10 mg/kg, po after 1 hr; type: functional; set-up: scale not given: the % may be the effect or the level left
# In short: as §1
# [14] = test system: Mus musculus; assay: Analgesic activity in Wister albino mice at 10 mg/kg, po after 30 mins by tail-flick test
# [15] = test system: Rattus norvegicus; assay: Antiinflammatory activity in rat assessed as inhibition of carrageenan-induced paw oedema at 20 mg/kg, po after 3 hrs; type: functional; set-up: scale not given: the % may be the effect or the level left
# In short: as §1
# [16] = test system: Mus musculus; assay: Analgesic activity in Wister albino mice at 10 mg/kg, po after 2 hrs by tail-flick test
# [17] = test system: Mus musculus; assay: Analgesic activity in Wister albino mice at 10 mg/kg, po after 3 hrs by tail-flick test
Compound,Activity [1] [%],Activity [2] [%],Activity [3] [%],Activity [4] [%],UI [5],Activity [6] [%],Activity [7] [%],Activity [8] [%],Activity [9] [%],Activity [10] [%],Activity [11] [%],Activity [12] [%],Activity [13] [%],Activity [14] [%],Activity [15] [%],Activity [16] [%],Activity [17] [%]
N#Cc1c(N)nc2[nH]c(=S)[nH]c(=O)c2c1-c1ccc(N2CCOCC2)cc1,66,50,50,43,0.54,36,63,41,47,63,59,61,48,45,47,53,31
N=c1sc(=S)[nH]c2nc3[nH]c(=S)[nH]c(=O)c3c(-c3ccc(N4CCOCC4)cc3)c12,56,30,31,44,0.89,21,42,25,41,53,49,34,28,39,30,44,32
Nc1nc(=S)[nH]c2nc3[nH]c(=S)[nH]c(=O)c3c(-c3ccc(N4CCOCC4)cc3)c12,55,39,43,46,0.67,29,49,33,45,49,48,46,40,42,38,49,33
CN1CCN(c2ccc(-c3c4c(=O)[nH]c(=S)[nH]c4nc4[nH]c(=S)sc(=N)c34)cc2)CC1,49,39,37,38,0.85,22,46,31,35,46,42,40,32,32,31,38,29
CN1CCN(c2ccc(-c3c(C#N)c(N)nc4[nH]c(=S)[nH]c(=O)c34)cc2)CC1,72,48,46,52,0.51,31,60,39,60,68,67,55,40,53,37,64,44
O=c1[nH]cnc2nc3[nH]c(=S)[nH]c(=O)c3c(-c3ccc(N4CCCCC4)cc3)c12,55,35,38,39,0.89,27,44,30,36,50,40,41,34,32,32,45,33
N=c1sc(=S)[nH]c2nc3[nH]c(=S)[nH]c(=O)c3c(-c3ccc(N4CCCCC4)cc3)c12,56,37,39,39,0.73,25,46,33,42,53,51,40,38,38,33,48,34
O=c1[nH]cnc2nc3[nH]c(=S)[nH]c(=O)c3c(-c3ccc(N4CCOCC4)cc3)c12,53,39,38,36,0.86,29,46,31,38,47,44,42,36,30,36,45,29
Cc1nc2nc3[nH]c(=S)[nH]c(=O)c3c(-c3ccc(N4CCCCC4)cc3)c2c(=O)[nH]1,56,36,34,42,0.9,26,41,29,43,56,48,39,33,37,34,48,35
O=C([O-])Cc1ccccc1Nc1c(Cl)cccc1Cl.[Na+] [DICLOFENAC SODIUM],62,45,39,39,1.65,33,60,32,43,55,46,52,38,37,42,45,33
Nc1nc(=S)[nH]c2nc3[nH]c(=S)[nH]c(=O)c3c(-c3ccc(N4CCCCC4)cc3)c12,,,,,0.69,,,,,,,,,,,,
